Experimental data as given in ChEMBL document CHEMBL2417468, “4β-[4'-(1-(Aryl)ureido)benzamide]podophyllotoxins as DNA topoisomerase I and IIα inhibitors and apoptosis inducing agents” (2013).
The source made the active and inactive calls. The calls are words filed in the database; no cut-off is given here.

Columns and labels:
A2780 = assay: Growth inhibition of human A2780 cells after 48 hrs by sulforhodamine B assay; format: functional
SiHa = assay: Growth inhibition of human SiHa cells after 48 hrs by sulforhodamine B assay; format: functional
HOP-62 = assay: Growth inhibition of human HOP62 cells after 48 hrs by sulforhodamine B assay; format: functional
COLO 205 [1] = assay: Growth inhibition of human COLO205 cells after 48 hrs by sulforhodamine B assay; format: functional
[2] = (§1) Growth inhibition of human DWD cells after 48 hrs by sulforhodamine B assay; format: functional
[3] = (§2) Growth inhibition of human Gurav cells after 48 hrs by sulforhodamine B assay; format: functional
KB = assay: Growth inhibition of human KB cells after 48 hrs by sulforhodamine B assay; format: functional
MCF7 = assay: Growth inhibition of human MCF7 cells after 48 hrs by sulforhodamine B assay; format: functional; details: MCF7, 48 h
A549 = assay: Growth inhibition of human A549 cells after 48 hrs by sulforhodamine B assay; format: functional
Gurav = assay: as §2; format: functional
ZR-75-1 = assay: Growth inhibition of human ZR-75-1 cells after 48 hrs by sulforhodamine B assay; format: functional
DWD = assay: as §1; format: functional
COLO 205 [4] = assay: Induction of apoptosis in human COLO205 cells assessed as caspase-3 activation at 2 uM after 24 hrs by Western blotting analysis; format: functional, cell-based
In short: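 Colo-205 cells grown to 80% confluency, 2 µM final for 24 h; RIPA lysates with protease inhibitors, Bradford-quantified, 50 µg protein per lane on 12% SDS-PAGE, PVDF transfer, probed overnight at 4 °C for active caspase-3, β-actin as loading control, chemiluminescent detection.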

COLO 205 [5] = assay: Induction of apoptosis in human COLO205 cells assessed as caspase-3 activation at 2 uM after 24 hrs by ELISA; format: functional, cell-based
In short: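 Colo-205 cells exposed 24 h at 2 µM; lysates in 2X reaction buffer with DTT plus caspase substrate, 1 h at 37 °C; fluorescence read at ex 400/em 505 nm; three independent experiments, mean ± S.D., versus untreated control.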

[6] = target: DNA topoisomerase 2-alpha (Homo sapiens) (UniProt P11388); assay: Inhibition of human topoisomerase 2alpha-mediated relaxation of supercoiled pBR322 DNA at 2 uM after 30 mins by agarose gel electrophoresis
DNA topoisomerase 2-alpha (Homo sapiens), sequence (P11388 whole entry): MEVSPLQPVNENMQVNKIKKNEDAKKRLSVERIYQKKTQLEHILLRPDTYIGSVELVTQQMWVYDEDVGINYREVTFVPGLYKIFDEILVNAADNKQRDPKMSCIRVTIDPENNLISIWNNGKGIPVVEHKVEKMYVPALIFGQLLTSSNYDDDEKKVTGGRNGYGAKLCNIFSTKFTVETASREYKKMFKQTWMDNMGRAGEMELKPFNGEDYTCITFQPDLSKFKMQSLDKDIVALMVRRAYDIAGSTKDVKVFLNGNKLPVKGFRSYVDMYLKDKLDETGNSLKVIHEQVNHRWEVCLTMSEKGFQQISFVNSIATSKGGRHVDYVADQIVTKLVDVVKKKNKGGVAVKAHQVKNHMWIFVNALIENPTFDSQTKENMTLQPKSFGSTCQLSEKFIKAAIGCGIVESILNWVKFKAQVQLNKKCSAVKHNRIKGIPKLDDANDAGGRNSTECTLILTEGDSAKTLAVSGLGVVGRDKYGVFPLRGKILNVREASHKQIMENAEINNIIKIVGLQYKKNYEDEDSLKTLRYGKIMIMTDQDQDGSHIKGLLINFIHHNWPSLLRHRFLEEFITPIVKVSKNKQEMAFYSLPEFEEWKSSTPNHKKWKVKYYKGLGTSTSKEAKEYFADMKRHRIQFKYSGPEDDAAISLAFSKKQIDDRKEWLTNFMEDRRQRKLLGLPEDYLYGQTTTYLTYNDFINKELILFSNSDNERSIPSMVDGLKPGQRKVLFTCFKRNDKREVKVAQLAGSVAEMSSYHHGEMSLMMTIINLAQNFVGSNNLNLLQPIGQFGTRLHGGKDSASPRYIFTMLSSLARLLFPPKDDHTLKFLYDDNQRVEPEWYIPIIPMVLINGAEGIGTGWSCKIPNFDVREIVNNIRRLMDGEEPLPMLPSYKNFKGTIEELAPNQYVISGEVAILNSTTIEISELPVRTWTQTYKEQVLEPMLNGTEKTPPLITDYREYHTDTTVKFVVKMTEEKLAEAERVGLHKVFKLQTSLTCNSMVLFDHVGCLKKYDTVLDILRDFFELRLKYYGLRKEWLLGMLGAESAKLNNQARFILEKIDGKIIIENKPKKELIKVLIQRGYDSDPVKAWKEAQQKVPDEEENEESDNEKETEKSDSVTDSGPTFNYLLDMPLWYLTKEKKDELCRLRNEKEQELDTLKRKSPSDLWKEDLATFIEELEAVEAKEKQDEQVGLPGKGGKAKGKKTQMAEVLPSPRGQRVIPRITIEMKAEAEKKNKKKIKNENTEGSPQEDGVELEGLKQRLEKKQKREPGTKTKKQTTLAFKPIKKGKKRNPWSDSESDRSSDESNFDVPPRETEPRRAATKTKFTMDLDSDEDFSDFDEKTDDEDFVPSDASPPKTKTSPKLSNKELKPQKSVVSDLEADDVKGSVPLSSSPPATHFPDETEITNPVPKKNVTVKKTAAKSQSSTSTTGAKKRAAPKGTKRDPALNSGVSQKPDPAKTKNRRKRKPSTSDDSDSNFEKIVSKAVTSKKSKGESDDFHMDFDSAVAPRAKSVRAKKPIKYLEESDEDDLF
In short: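 Purified human topoisomerase IIα (4 units) with 200 ng supercoiled pBR322 and compound at 2 µM, 30 min at 30 °C in 10 mM Tris-HCl pH 7.9, 50 mM NaCl, 5 mM MgCl2, 1 mM EDTA, 1 mM ATP, 15 µg/mL BSA; EDTA-stopped; 1% agarose gel in TAE, ethidium bromide, UV visualisation.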

COLO 205 [7] = assay: Cell cycle arrest in human COLO205 cells assessed as accumulation at G2/M phase at 2 uM after 24 hrs by propidium iodide staining-based FACS flow cytometric analysis (reference value: 29.52%); format: functional
COLO 205 [8] = assay: Cell cycle arrest in human COLO205 cells assessed as accumulation at S phase at 2 uM after 24 hrs by propidium iodide staining-based FACS flow cytometric analysis (reference value: 4.21%); format: functional
COLO 205 [9] = assay: Cell cycle arrest in human COLO205 cells assessed as accumulation at G0/G1 phase at 2 uM after 24 hrs by propidium iodide staining-based FACS flow cytometric analysis (reference value: 65.23%); format: functional
COLO 205 [10] = assay: Cytotoxicity against human COLO205 cells assessed as reduction in cellular ATP level at 2 uM after 24 hrs by bioluminescence assay; format: functional, cell-based
In short: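 Colo-205 cells exposed 24 h at 2 µM, lysed in ice-cold RIPA, debris spun off at 4 °C; intracellular ATP in supernatant by luciferin-luciferase bioluminescence kit; three independent experiments, mean ± S.D., untreated control.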

COLO 205 [11] = assay: Cytotoxicity against human COLO205 cells assessed as viable cells at 2 uM after 24 hrs by trypan blue exclusion assay; format: functional, cell-based
In short: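 Colo-205 cells treated 24 h at 1, 2 and 4 µM, trypsinised, mixed with 0.4% trypan blue (10 µl per 100 µl cells), counted on haemocytometer; percentage dead cells calculated; triplicate samples.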

MDA-MB-231 [12] = assay: Cytotoxicity against human MDA-MB-231 cells assessed as cell viability at 2 to 4 uM after 24 hrs by MTT assay; format: functional, cell-based
In short: (§3)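 Colo-205 (RPMI, 10% FCS) and MDA-MB-231 (DMEM, 2 mM glutamax, 10% FCS, penicillin/streptomycin) seeded at 1 104 cells/well, 18 h preincubation; fresh medium with compound at 0.5, 1, 2 and 4 µM for 24 h at 37 °C; MTT 2 h, formazan solubilised, OD 570 nm; DMSO ≤0.25%, DMSO-only wells as untreated control.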

COLO 205 [13] = assay: Cytotoxicity against human COLO205 cells assessed as cell viability at 2 to 4 uM after 24 hrs by MTT assay; format: functional, cell-based; in short: as §3
MDA-MB-231 [14] = assay: Cytotoxicity against human MDA-MB-231 cells assessed as cell viability at <0.5 to 1 uM after 24 hrs by MTT assay; format: functional, cell-based; in short: as §3
COLO 205 [15] = assay: Cytotoxicity against human COLO205 cells assessed as cell viability at <0.5 to 1 uM after 24 hrs by MTT assay; format: functional, cell-based; in short: as §3

Compound	GI50 (A2780; A2780, 48 h)	GI50 (SiHa)	GI50 (HOP-62; HOP-62, 48 h)	GI50 (COLO 205 [1]; COLO 205, 48 h)	GI50 [2]	GI50 [3]	GI50 (KB)	GI50 (MCF7)	GI50 (A549; A549, 48 h)	GI50 (HOP-62)	GI50 (Gurav)	GI50 (ZR-75-1; ZR-75-1, 48 h)	GI50 (COLO 205 [1])	also measured
COc1cccc2c1C(=O)c1c(O)c3c(c(O)c1C2=O)C[C@@](O)(C(=O)CO)C[C@@H]3O[C@H]1C[C@H](N)[C@H](O)[C@H](C)O1 [DOXORUBICIN]	0.16 µM	0.17 µM	0.14 µM	0.14 µM	0.1 µM	0.17 µM	0.17 µM	0.17 µM	–	–	–	–	–	–
COc1cc([C@@H]2c3cc4c(cc3[C@@H](NC(=O)c3ccc(NC(=O)NCc5ccco5)cc3)[C@H]3COC(=O)[C@H]23)OCO4)cc(OC)c1OC	2.3 µM	inactive	–	2.34 µM	2.5 µM	–	1.93 µM	2.9 µM	2.62 µM	inactive	inactive	2.6 µM	–	–
COc1cc([C@@H]2c3cc4c(cc3[C@@H](NC(=O)c3ccc(NC(=O)Nc5cc(C(F)(F)F)cc(C(F)(F)F)c5)cc3)[C@H]3COC(=O)[C@H]23)OCO4)cc(OC)c1OC	2.3 µM	inactive	–	–	–	–	2.6 µM	2.7 µM	2.98 µM	inactive	inactive	2.22 µM	inactive	GI50 (DWD): inactive
COc1cc([C@@H]2c3cc4c(cc3[C@@H](NC(=O)c3ccc(NC(=O)Nc5cccc6ccccc56)cc3)[C@H]3COC(=O)[C@H]23)OCO4)cc(OC)c1OC	2.22 µM	2.3 µM	–	2.23 µM	–	2.9 µM	inactive	0.11 µM	2.01 µM	inactive	–	2 µM	–	GI50 (DWD): inactive
COc1cc([C@@H]2c3cc4c(cc3[C@@H](NC(=O)c3ccc(NC(=O)Nc5ccc(F)c(Cl)c5)cc3)[C@H]3COC(=O)[C@H]23)OCO4)cc(OC)c1OC	–	inactive	2.71 µM	2.52 µM	2.61 µM	–	2.01 µM	0.12 µM	1.5 µM	–	inactive	2.9 µM	–	GI50 (A2780): inactive
COc1cc([C@@H]2c3cc4c(cc3[C@@H](NC(=O)c3ccc(NC(=O)Nc5ccc(Br)s5)cc3)[C@H]3COC(=O)[C@H]23)OCO4)cc(OC)c1OC	2.1 µM	2.9 µM	2.6 µM	–	0.1 µM	–	2.5 µM	0.12 µM	1.4 µM	–	inactive	2.4 µM	inactive	–
COc1cc([C@@H]2c3cc4c(cc3[C@@H](NC(=O)c3ccc(NC(=O)NCCCl)cc3)[C@H]3COC(=O)[C@H]23)OCO4)cc(OC)c1OC	1.3 µM	inactive	0.12 µM	0.01 µM	1.6 µM	0.1 µM	0.21 µM	0.1 µM	1.12 µM	–	–	2.9 µM	–	Activity (COLO 205 [4]): Active; Activity (COLO 205 [5]): Active; Inhibition of relaxation (qualitative call) [6]: Active; Activity (COLO 205 [7]): 18.15%; Percent of cells in S phase (COLO 205 [8]): 5.62%; Activity (COLO 205 [9]): 76.22%; Activity (COLO 205 [10]): Active; Activity (COLO 205 [11]): Active; Activity (MDA-MB-231 [12]): Active; Activity (COLO 205 [13]): Active; Activity (MDA-MB-231 [14]): inactive; Activity (COLO 205 [15]): inactive
COc1cc([C@@H]2c3cc4c(cc3[C@@H](NC(=O)c3ccc(NC(=O)Nc5c(Cl)cccc5Cl)cc3)[C@H]3COC(=O)[C@H]23)OCO4)cc(OC)c1OC	–	inactive	–	–	–	–	2.8 µM	0.15 µM	–	inactive	inactive	–	inactive	GI50 (A2780): inactive; GI50 (A549): inactive; GI50 (DWD): inactive; GI50 (ZR-75-1): inactive
COc1cc([C@@H]2c3cc4c(cc3[C@@H](NC(=O)c3ccc(NC(=O)Nc5cccc(Cl)c5)cc3)[C@H]3COC(=O)[C@H]23)OCO4)cc(OC)c1OC	2.8 µM	inactive	2.5 µM	2.6 µM	2.3 µM	2.01 µM	inactive	2.6 µM	–	–	–	2.9 µM	–	GI50 (A549): inactive
COc1ccc(NC(=O)Nc2ccc(C(=O)N[C@@H]3c4cc5c(cc4[C@@H](c4cc(OC)c(OC)c(OC)c4)[C@H]4C(=O)OC[C@@H]43)OCO5)cc2)cc1	1.35 µM	inactive	0.12 µM	0.02 µM	1.7 µM	0.24 µM	2.31 µM	1.1 µM	1.5 µM	–	–	0.18 µM	–	Activity (COLO 205 [4]): Active; Activity (COLO 205 [5]): Active; Inhibition of relaxation (qualitative call) [6]: Active; Activity (COLO 205 [7]): 17.88%; Percent of cells in S phase (COLO 205 [8]): 5.09%; Activity (COLO 205 [9]): 76.61%; Activity (COLO 205 [10]): Active; Activity (COLO 205 [11]): Active; Activity (MDA-MB-231 [12]): Active; Activity (COLO 205 [13]): Active; Activity (MDA-MB-231 [14]): inactive; Activity (COLO 205 [15]): inactive
COc1cc([C@@H]2c3cc4c(cc3[C@@H](NC(=O)c3ccc(NC(=O)NCCBr)cc3)[C@H]3COC(=O)[C@H]23)OCO4)cc(OC)c1OC	0.14 µM	0.21 µM	0.1 µM	0.01 µM	0.17 µM	1.85 µM	inactive	0.14 µM	0.1 µM	–	–	0.16 µM	–	Activity (COLO 205 [4]): Active; Activity (COLO 205 [5]): Active; Inhibition of relaxation (qualitative call) [6]: Active; Activity (COLO 205 [7]): 19.94%; Percent of cells in S phase (COLO 205 [8]): 5.96%; Activity (COLO 205 [9]): 74.1%; Activity (COLO 205 [10]): Active; Activity (COLO 205 [11]): Active; Activity (MDA-MB-231 [12]): Active; Activity (COLO 205 [13]): Active; Activity (MDA-MB-231 [14]): inactive; Activity (COLO 205 [15]): inactive
COc1cc([C@@H]2c3cc4c(cc3[C@@H](NC(=O)c3ccc(NC(=O)Nc5cc(C)cc(C)c5)cc3)[C@H]3COC(=O)[C@H]23)OCO4)cc(OC)c1OC	–	inactive	–	–	1.6 µM	2.7 µM	2.31 µM	0.15 µM	–	inactive	–	2.91 µM	inactive	GI50 (A2780): inactive; GI50 (A549): inactive
